ChEMBL document CHEMBL4699485, “Discovery and Development of SPR519 as a Potent, Selective, and Orally Bioavailable Inhibitor of PI3Kα and mTOR Kinases for the Treatment of Solid Tumors” (J Med Chem, 2020)

Columns and labels:
[1] = Drug level in Swiss mouse lung at 30 mg/kg, po administered twice daily via gavage for 5 days and measured post last dose by LC-MS/MS analysis; format: ADME, organism-based; details: time 5 day, read-out: Drug uptake
Method in brief: (§1)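 Female Swiss mice (n=3) given 30 mg/kg in 0.5% CMC/Tween 80 by oral gavage twice daily for 5 days, with two vehicle controls. After sacrifice, liver, kidney, lung, uterus and brain were collected, homogenized in water and solvent-extracted. Drug concentration (ng/g) measured by LC-MS/MS.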

[2] = Drug level in Swiss mouse uterus at 30 mg/kg, po administered twice daily via gavage for 5 days and measured post last dose by LC-MS/MS analysis; format: ADME, organism-based; details: time 5 day, read-out: Drug uptake; method in brief: as §1
[3] = system: SK-OV-3; experiment: Antiproliferative activity against human SK-OV-3 cells after 48 hrs by MTT assay; format: functional, cell-based; details: SK-OV-3, 48 h
Method in brief: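 SK-OV-3 cells grown in McCoy's 5a with 10% FBS, 100 U/mL penicillin and 100 µg/mL streptomycin at 37 °C, 5% CO2, seeded at 10000 cells/well. Treated 48 h across 20 µM–0.001 µM. MTT (5 mg/mL in PBS) added for 4 h, DMSO solubilization, absorbance read at 550 nm. Four-parameter curve fit of % inhibition.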

[4] = target: Ribosomal protein S6 kinase beta-1 (Homo sapiens) (UniProt P23443); experiment: Inhibition of human P70S6K1 at 1 uM using fluorescently labeled peptide substrate measured after 3 hrs by microfluidic mobility shift assay relative to control
Method in brief: (§2)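 Single-concentration screen at 1 µM in duplicate, 1% final DMSO. Kinase (typically 1 nM), fluorescently labeled peptide substrate (typically 1 µM), ATP at Km and Mg²⁺ incubated about 3 h at 25 °C, then EDTA-quenched. Substrate and phosphorylated product separated by microfluidic electrophoresis and quantified by fluorescence.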

[5] = target: 3-phosphoinositide-dependent protein kinase 1 (Homo sapiens) (UniProt O15530); experiment: Inhibition of human PDK1 at 1 uM using fluorescently labeled peptide substrate measured after 3 hrs by microfluidic mobility shift assay relative to control
[6] = target: Angiopoietin-1 receptor (Homo sapiens) (UniProt Q02763); experiment: Inhibition of human TIE2 at 1 uM using fluorescently labeled peptide substrate measured after 3 hrs by microfluidic mobility shift assay relative to control; method in brief: as §2
[7] = target: Inhibitor of nuclear factor kappa-B kinase subunit beta (Homo sapiens) (UniProt O14920); experiment: Inhibition of human IKBKB at 1 uM using fluorescently labeled peptide substrate measured after 3 hrs by microfluidic mobility shift assay relative to control; method in brief: as §2
[8] = Drug level in Swiss mouse kidney at 30 mg/kg, po administered twice daily via gavage for 5 days and measured post last dose by LC-MS/MS analysis; format: ADME, organism-based; details: time 5 day, read-out: Drug uptake; method in brief: as §1
[9] = Drug level in Swiss mouse liver at 30 mg/kg, po administered twice daily via gavage for 5 days and measured post last dose by LC-MS/MS analysis; format: ADME, organism-based; details: time 5 day, read-out: Drug uptake; method in brief: as §1
[10] = Cmax in Swiss mouse at 3 mg/kg, po via gavage by LC-MS/MS analysis; format: ADME, organism-based; parameters: route oral, dose 3 mg/kg; details: in vivo
Method in brief: (§3)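 Female Swiss mice (n=3/group), fasted overnight, given single oral gavage dose in 0.5% CMC/0.5% Tween 80 (10 mL/kg) at 1, 3 or 10 mg/kg. Serial blood sampling at 0.16–8 h into heparinized tubes. Plasma extracted with acetonitrile containing verapamil internal standard and quantified by LC-MS/MS. Cmax, Tmax, AUC and t1/2 derived from the concentration–time profile.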

[11] = target: PI3-kinase p110-alpha/p85-alpha (Homo sapiens, UniProt P42336); experiment: Inhibition of recombinant human full-length N-terminal His-tagged p110 alpha/p85 alpha expressed in baculovirus expression system using PIP2 as substrate preincubated for 15 mins followed by substrate addition and measured after 60 mins by ADP HiLyte 647 tracer bound ADP2 antibody-Tb conjugate based HTRF assay
Method in brief: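 PI3Kα at 150 ng/mL (diluted stock) in 50 mM HEPES pH 7.4, 3 mM MgCl2, 2 mM DTT, 0.05% CHAPS, 50 mM NaCl, 1 mM EGTA. Compound tested over 10–0.001 µM. Final reaction held 50 µM PIP2 and 1 µM ATP. Detection mix added for 1 h, then 665/615 nm ratio read. % inhibition versus concentration fitted by four-parameter nonlinear regression to give IC50.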

[12] = AUC in Swiss mouse at 10 mg/kg, po via gavage by LC-MS/MS analysis; format: ADME, organism-based; parameters: dose 10 mg/kg; details: in vivo; method in brief: as §3
[13] = target: Ribosomal protein S6 kinase beta-2 (Homo sapiens) (UniProt Q9UBS0); experiment: Inhibition of human RPS6KB2 at 1 uM using fluorescently labeled peptide substrate measured after 3 hrs by microfluidic mobility shift assay relative to control; method in brief: as §2
[14] = Metabolic stability in human liver microsomes assessed as parent compound remaining at 10 uM remaining after 120 mins in presence of NADPH by HPLC analysis; format: ADME, Microsome; details: read-out: Stabilty
Method in brief: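 Compound at 10 µM was incubated with 0.5 mg/mL liver microsomes and 1 mM NADPH (final). Samples were taken at 0, 15, 30, 60 and 120 min and stopped with acetonitrile, then centrifuged and the supernatant analysed by HPLC. Percent parent remaining was set relative to the 0 min peak area (100%).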

[15] = Cmax in Swiss mouse at 1 mg/kg, po via gavage by LC-MS/MS analysis; format: ADME, organism-based; parameters: route oral, dose 1 mg/kg; details: in vivo; method in brief: as §3
[16] = Toxicity in Swiss mouse assessed as discoloration of uterus at 30 mg/kg, po administered twice daily via gavage for 5 days and measured post last dose; format: organism-based; details: in vivo, 120 h, time 5 day
Method in brief: (§4)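 Female Swiss mice (3 treated, 2 controls) were gavaged twice daily for 5 days, with compound in 0.5% CMC and Tween 80. After the last dosing the animals were sacrificed. Liver, kidney, lung, uterus and brain were excised and inspected visually for morphology and color change.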

[17] = Toxicity in Swiss mouse assessed as discoloration of kidney at 30 mg/kg, po administered twice daily via gavage for 5 days and measured post last dose; format: organism-based; details: in vivo, 120 h, time 5 day; method in brief: as §4
[18] = Toxicity in Swiss mouse assessed as piloerection at 30 mg/kg, po administered twice daily via gavage for 12 days and measured on day 9; format: organism-based; details: in vivo, 288 h, time 12 day
Method in brief: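 Female Swiss mice (4 treated, 2 controls) were gavaged twice daily for 12 days, with compound in 0.5% CMC and Tween 80. Clinical signs including body coat, body weight, temperature, feed intake and general activity were monitored daily.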

[19] = target: Dual specificity mitogen-activated protein kinase kinase 1 (Homo sapiens) (UniProt Q02750); experiment: Inhibition of human MEK1 at 1 uM using fluorescently labeled peptide substrate measured after 3 hrs by microfluidic mobility shift assay relative to control; method in brief: as §2
[20] = Elimination half life in Swiss mouse at 1 mg/kg, po via gavage by LC-MS/MS analysis; format: ADME, organism-based; details: in vivo, read-out: beta t1/2 (converted); method in brief: as §3
[21] = target: Phosphatidylinositol 4,5-bisphosphate 3-kinase catalytic subunit delta isoform (Homo sapiens) (UniProt O00329); experiment: Inhibition of human PI3kdelta at 1 uM using fluorescently labeled peptide substrate measured after 3 hrs by microfluidic mobility shift assay relative to control; method in brief: as §2
[22] = Tmax in Swiss mouse at 10 mg/kg, po via gavage by LC-MS/MS analysis; format: ADME, organism-based; details: in vivo
Method in brief: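 Female Swiss mice (n=3/group) were fasted overnight, then gavaged with compound in 0.5% CMC/0.5% Tween 80 at 10 mL/kg. Serial blood samples at 0.16, 0.5, 1, 2, 4, 6 and 8 h were taken into heparinized tubes and spun to plasma. Plasma was extracted with acetonitrile containing verapamil (400 ng/mL) and quantified by LC-MS/MS against plasma calibration curves. Tmax was derived from the concentration–time profile.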

Chain of Phosphatidylinositol 4,5-bisphosphate 3-kinase catalytic subunit delta isoform (Homo sapiens) (O00329 whole entry, canonical isoform): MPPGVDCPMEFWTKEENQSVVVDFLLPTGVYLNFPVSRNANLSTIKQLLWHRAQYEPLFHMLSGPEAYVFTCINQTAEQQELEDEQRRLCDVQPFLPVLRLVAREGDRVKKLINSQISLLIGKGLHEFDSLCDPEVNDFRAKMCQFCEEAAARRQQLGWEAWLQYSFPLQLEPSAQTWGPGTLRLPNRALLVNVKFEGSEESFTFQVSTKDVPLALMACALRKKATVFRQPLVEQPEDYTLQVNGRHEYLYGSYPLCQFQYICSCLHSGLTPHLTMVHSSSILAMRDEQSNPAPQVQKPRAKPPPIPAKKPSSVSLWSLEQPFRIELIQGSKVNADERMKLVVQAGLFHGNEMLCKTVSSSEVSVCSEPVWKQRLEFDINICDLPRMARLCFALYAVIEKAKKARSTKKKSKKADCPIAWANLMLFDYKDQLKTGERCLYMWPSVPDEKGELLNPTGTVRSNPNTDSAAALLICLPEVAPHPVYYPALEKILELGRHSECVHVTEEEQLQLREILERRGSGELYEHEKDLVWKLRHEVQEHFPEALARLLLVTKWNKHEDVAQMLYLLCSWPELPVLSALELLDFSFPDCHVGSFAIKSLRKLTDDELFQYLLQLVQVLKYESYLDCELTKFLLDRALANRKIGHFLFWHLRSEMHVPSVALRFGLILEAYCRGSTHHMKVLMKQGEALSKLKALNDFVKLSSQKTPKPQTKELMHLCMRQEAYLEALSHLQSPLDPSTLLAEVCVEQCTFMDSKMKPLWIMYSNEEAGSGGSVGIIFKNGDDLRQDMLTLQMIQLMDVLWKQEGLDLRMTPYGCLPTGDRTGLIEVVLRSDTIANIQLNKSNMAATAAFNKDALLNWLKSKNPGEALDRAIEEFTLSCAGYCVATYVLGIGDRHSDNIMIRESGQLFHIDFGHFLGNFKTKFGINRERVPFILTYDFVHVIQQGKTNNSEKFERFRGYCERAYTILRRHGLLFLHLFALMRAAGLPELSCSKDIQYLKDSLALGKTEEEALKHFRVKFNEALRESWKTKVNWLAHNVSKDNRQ
Chain of Ribosomal protein S6 kinase beta-1 (Homo sapiens) (P23443 whole entry, looked up): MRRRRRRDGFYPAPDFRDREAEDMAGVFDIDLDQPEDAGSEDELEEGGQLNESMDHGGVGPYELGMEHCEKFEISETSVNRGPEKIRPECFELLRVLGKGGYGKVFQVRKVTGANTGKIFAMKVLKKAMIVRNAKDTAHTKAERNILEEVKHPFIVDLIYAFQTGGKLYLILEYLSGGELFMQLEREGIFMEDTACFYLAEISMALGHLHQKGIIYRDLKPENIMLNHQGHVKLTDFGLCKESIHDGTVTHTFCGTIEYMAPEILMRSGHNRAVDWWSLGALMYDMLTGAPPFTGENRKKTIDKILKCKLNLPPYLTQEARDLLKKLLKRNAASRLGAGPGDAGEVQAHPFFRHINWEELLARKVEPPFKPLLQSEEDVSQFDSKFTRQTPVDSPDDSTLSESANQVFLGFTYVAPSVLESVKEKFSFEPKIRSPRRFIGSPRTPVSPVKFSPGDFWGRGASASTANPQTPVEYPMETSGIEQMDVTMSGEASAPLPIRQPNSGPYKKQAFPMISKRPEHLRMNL
Chain of Inhibitor of nuclear factor kappa-B kinase subunit beta (Homo sapiens) (O14920 whole entry): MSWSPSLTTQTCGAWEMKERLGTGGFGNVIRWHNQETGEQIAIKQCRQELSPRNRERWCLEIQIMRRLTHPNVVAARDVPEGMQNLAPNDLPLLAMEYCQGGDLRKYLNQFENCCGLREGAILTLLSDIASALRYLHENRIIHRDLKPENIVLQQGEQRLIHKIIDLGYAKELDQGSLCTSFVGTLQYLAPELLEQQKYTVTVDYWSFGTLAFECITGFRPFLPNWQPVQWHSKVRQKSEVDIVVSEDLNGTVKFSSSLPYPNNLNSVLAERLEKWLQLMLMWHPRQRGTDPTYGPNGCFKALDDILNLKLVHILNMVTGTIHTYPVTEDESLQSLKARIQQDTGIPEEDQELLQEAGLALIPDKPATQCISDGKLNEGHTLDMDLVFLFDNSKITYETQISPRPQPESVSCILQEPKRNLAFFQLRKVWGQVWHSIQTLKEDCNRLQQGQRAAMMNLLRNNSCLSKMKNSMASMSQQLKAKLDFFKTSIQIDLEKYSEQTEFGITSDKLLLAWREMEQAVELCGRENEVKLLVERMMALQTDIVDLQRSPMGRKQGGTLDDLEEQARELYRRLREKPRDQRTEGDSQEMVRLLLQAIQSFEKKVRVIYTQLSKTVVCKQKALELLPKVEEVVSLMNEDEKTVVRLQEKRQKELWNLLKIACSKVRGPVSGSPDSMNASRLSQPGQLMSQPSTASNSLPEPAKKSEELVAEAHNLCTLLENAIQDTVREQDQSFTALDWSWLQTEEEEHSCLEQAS
Chain of 3-phosphoinositide-dependent protein kinase 1 (Homo sapiens) (O15530 whole entry, looked up): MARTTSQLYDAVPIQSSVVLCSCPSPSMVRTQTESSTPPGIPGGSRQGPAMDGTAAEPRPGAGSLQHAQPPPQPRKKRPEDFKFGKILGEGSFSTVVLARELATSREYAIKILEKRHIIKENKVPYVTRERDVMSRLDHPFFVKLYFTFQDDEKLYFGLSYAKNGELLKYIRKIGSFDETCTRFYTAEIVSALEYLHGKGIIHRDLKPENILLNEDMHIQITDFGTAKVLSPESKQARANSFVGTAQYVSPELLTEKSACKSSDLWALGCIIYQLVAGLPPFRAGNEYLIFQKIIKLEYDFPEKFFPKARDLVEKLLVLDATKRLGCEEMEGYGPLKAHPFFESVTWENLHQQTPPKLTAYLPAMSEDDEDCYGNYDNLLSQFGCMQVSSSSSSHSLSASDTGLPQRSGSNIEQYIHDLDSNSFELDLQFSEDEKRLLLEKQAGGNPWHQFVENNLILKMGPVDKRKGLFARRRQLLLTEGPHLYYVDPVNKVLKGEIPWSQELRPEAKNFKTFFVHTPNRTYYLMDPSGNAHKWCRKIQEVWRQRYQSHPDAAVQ
Chain of Angiopoietin-1 receptor (Homo sapiens) (Q02763 whole entry): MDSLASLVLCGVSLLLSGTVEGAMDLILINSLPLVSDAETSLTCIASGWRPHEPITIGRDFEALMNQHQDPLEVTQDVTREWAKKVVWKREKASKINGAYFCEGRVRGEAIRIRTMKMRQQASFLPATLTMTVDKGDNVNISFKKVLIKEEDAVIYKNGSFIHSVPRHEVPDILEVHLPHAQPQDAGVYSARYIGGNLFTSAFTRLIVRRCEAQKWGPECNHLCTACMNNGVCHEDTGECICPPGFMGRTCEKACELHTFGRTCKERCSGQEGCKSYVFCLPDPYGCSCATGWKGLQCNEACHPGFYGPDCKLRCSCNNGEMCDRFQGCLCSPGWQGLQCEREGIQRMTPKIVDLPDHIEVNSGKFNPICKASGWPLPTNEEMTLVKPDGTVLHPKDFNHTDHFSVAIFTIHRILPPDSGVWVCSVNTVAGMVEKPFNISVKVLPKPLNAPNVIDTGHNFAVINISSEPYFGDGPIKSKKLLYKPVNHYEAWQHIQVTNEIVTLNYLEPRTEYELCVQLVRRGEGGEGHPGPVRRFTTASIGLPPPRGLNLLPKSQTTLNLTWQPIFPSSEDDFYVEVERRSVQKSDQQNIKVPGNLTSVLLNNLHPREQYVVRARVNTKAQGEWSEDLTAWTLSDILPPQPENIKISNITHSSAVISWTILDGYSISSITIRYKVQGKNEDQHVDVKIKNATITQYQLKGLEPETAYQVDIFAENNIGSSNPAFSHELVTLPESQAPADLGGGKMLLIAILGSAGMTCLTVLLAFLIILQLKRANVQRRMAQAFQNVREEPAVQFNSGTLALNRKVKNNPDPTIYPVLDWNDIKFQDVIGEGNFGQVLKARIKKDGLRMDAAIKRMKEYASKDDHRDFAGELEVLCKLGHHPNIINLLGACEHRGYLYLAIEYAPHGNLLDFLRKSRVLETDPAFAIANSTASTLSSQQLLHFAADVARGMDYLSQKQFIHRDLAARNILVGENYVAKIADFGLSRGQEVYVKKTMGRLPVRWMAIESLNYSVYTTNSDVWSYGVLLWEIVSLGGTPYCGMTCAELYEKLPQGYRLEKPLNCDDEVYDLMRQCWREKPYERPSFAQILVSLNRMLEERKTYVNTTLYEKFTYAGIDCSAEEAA
Chain of Dual specificity mitogen-activated protein kinase kinase 1 (Homo sapiens) (Q02750 whole entry): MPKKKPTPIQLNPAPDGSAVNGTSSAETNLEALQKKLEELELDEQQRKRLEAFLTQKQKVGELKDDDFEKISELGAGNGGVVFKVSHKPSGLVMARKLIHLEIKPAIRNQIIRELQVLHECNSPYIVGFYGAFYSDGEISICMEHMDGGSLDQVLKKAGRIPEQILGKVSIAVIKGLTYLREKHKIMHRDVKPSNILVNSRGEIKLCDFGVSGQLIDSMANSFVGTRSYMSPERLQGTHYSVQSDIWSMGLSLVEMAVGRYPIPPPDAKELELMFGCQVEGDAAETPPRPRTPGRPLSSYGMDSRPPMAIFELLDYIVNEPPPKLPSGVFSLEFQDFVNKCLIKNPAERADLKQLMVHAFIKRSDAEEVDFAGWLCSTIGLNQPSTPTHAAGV
Chain of Ribosomal protein S6 kinase beta-2 (Homo sapiens) (Q9UBS0 whole entry): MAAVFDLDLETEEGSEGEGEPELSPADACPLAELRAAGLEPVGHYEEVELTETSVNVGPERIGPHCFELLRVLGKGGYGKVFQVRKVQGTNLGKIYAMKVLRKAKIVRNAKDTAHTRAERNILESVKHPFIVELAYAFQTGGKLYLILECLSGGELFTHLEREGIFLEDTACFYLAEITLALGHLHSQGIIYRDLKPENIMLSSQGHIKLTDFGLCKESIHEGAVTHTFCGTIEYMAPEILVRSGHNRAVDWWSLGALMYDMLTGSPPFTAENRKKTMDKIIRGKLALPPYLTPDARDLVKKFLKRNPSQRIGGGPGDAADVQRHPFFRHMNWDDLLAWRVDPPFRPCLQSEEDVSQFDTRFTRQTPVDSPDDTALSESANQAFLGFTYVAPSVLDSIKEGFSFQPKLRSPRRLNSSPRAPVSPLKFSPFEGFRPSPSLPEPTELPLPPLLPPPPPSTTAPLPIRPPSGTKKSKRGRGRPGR

Question: Which results are given for `CN(C)C(=O)c1ccc(Oc2nc(-c3cnc(N)s3)nc(N3CCOCC3)n2)cc1`?
Answer: concentration at 120 h [1]: 50 ng/g; concentration at 120 h [2]: 10 ng/g; EC50 [3]: 500 nM; inhibition [4]: -1%; inhibition [5]: -1%; inhibition [6]: 1%; inhibition [7]: -3%; concentration at 120 h [8]: 160 ng/g; concentration at 120 h [9]: 85 ng/g; Cmax [10]: 6.9 µM; IC50 [11]: 30 nM; AUC [12]: 76.4 µM·h; inhibition [13]: -3%; remaining at 2 h, 10 µM [14]: 98%; Cmax [15]: 5.01 µM; Activity [16]: Non-Toxic; Activity [17]: Non-Toxic; Activity [18]: Toxic; inhibition [19]: 0%; half-life [20]: 2.66 h; inhibition [21]: 88%; Tmax [22]: 1.67 h
